From ChEMBL document CHEMBL4118061, “Design and synthesis of potent HIV-1 protease inhibitors with (S)-tetrahydrofuran-tertiary amine-acetamide as P2-ligand: Structure-activity studies and biological evaluation” (Eur J Med Chem, 2017)
pIC50: −log10 of the molar value.

Target: Protease (Human immunodeficiency virus 1, UniProt Q9YQ12)
Test: Inhibition of HIV1 protease expressed in Escherichia coli using Arg-Glu (EDANS)-Ser-GlnAsn-Tyr-Pro-Ile-Val-Gln-Lys(DABCYL)-Arg as substrate preincubated for 20 to 30 mins followed by substrate addition measured for 10 mins by FRET method
In short: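 Wild-type HIV-1 protease, cloned and expressed in E. coli, then purified. Inhibitors were dissolved in DMSO and diluted. Reaction buffer: 0.1 M sodium acetate, 1 M NaCl, 1 mM EDTA, 1 mM DTT, 2% DMSO, 1 mg/mL BSA, pH 4.7. Enzyme and inhibitor were preincubated 20-30 min at room temperature, then substrate was added. FRET read-out was recorded for about 10 min.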

Chain of Protease (Q9YQ12 whole entry): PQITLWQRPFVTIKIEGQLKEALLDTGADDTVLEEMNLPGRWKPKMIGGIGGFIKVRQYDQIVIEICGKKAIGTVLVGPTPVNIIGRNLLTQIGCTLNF

Row | SMILES | pIC50
1 | CC(C)CN(C[C@@H](O)[C@H](Cc1ccccc1)NC(=O)CN(CC(=O)N(C)C)[C@H]1CCOC1)S(=O)(=O)c1ccc2c(c1)OCO2 | 7.24
2 | CC(C)CN(C[C@@H](O)[C@H](Cc1ccccc1)NC(=O)CN(CC(=O)N1CCOCC1)[C@H]1CCOC1)S(=O)(=O)c1ccc(N)cc1 | 6.80
3 | COc1ccc(S(=O)(=O)N(CC(C)C)C[C@@H](O)[C@H](Cc2ccccc2)NC(=O)CN([C@H]2CCOC2)S(C)(=O)=O)cc1 | 7.90
4 | COCCN(CC(=O)N[C@@H](Cc1ccccc1)[C@H](O)CN(CC(C)C)S(=O)(=O)c1ccc(OC)cc1)[C@H]1CCOC1 | 9.46
5 | CC(C)CN(C[C@@H](O)[C@H](Cc1ccccc1)NC(=O)CN[C@H]1CCOC1)S(=O)(=O)c1ccc([N+](=O)[O-])cc1 | 7.33
6 | COCCN(CC(=O)N[C@@H](Cc1ccccc1)[C@H](O)CN(CC(C)C)S(=O)(=O)c1ccc(CO)cc1)[C@H]1CCOC1 | 8.37
7 | CC(C)CN(C[C@@H](O)[C@H](Cc1ccccc1)NC(=O)CN(CC(N)=O)[C@H]1CCOC1)S(=O)(=O)c1ccc(N)cc1 | 7.24
8 | CC(C)CN(C[C@@H](O)[C@H](Cc1ccccc1)NC(=O)CN(CC(=O)N1CCOCC1)[C@H]1CCOC1)S(=O)(=O)c1ccc(OC(F)(F)F)cc1 | 6.04
9 | CC(C)CN(C[C@@H](O)[C@H](Cc1ccccc1)NC(=O)CN(CC(=O)N(C)C)[C@H]1CCOC1)S(=O)(=O)c1ccc(OC(F)(F)F)cc1 | < 6.00
10 | CC(C)CN(C[C@@H](O)[C@H](Cc1ccccc1)NC(=O)CN(CC(=O)N(C)C)[C@H]1CCOC1)S(=O)(=O)c1ccc(N)cc1 | 7.42
11 | COc1ccc(S(=O)(=O)N(CC(C)C)C[C@@H](O)[C@H](Cc2ccccc2)NC(=O)CN(CC(=O)N(C)C)[C@H]2CCOC2)cc1 | 7.54
12 | COCCN(CC(=O)N[C@@H](Cc1ccccc1)[C@H](O)CN(CC(C)C)S(=O)(=O)c1ccc(OC)c(OC)c1)[C@H]1CCOC1 | 6.72
13 | COCCN(CC(=O)N[C@@H](Cc1ccccc1)[C@H](O)CN(CC(C)C)S(=O)(=O)c1ccc(OC(F)(F)F)cc1)[C@H]1CCOC1 | 7.17
14 | COc1ccc(S(=O)(=O)N(CC(C)C)C[C@@H](O)[C@H](Cc2ccccc2)NC(=O)CN([C@H]2CCOC2)S(C)(=O)=O)cc1OC | < 6.00
15 | CC(C)CN(C[C@@H](O)[C@H](Cc1ccccc1)NC(=O)CN([C@H]1CCOC1)S(C)(=O)=O)S(=O)(=O)c1ccc(OC(F)(F)F)cc1 | < 6.00
16 | COCCN(CC(=O)N[C@@H](Cc1ccccc1)[C@H](O)CN(CC(C)C)S(=O)(=O)c1ccc(N)cc1)[C@@H]1CCOC1 | 7.64
17 | COc1ccc(S(=O)(=O)N(CC(C)C)C[C@@H](O)[C@H](Cc2ccccc2)NC(=O)CN[C@H]2CCOC2)cc1 | 8.65
18 | CC(C)CN(C[C@@H](O)[C@H](Cc1ccccc1)NC(=O)CN([C@H]1CCOC1)S(C)(=O)=O)S(=O)(=O)c1ccc([N+](=O)[O-])cc1 | 6.54
19 | COc1ccc(S(=O)(=O)N(CC(C)C)C[C@@H](O)[C@H](Cc2ccccc2)NC(=O)CN[C@@H]2CCOC2)cc1 | 7.80
20 | CC(C)CN(C[C@@H](O)[C@H](Cc1ccccc1)NC(=O)CN[C@@H]1CCOC1)S(=O)(=O)c1ccc2c(c1)OCO2 | 7.27
21 | COCCN(CC(=O)N[C@@H](Cc1ccccc1)[C@H](O)CN(CC(C)C)S(=O)(=O)c1ccc([N+](=O)[O-])cc1)[C@H]1CCOC1 | 7.75
22 | CC(C)CN(C[C@@H](O)[C@H](Cc1ccccc1)NC(=O)CN[C@H]1CCOC1)S(=O)(=O)c1ccc(CO)cc1 | 7.99
23 | CC(C)CN(C[C@@H](O)[C@H](Cc1ccccc1)NC(=O)CN[C@H]1CCOC1)S(=O)(=O)c1ccc(OC(F)(F)F)cc1 | 6.54
24 | CC(C)CN(C[C@@H](O)[C@H](Cc1ccccc1)NC(=O)CN(CC(N)=O)[C@H]1CCOC1)S(=O)(=O)c1ccc([N+](=O)[O-])cc1 | 7.47

Row | SMILES | pIC50
25 | CC(C)CN(C[C@@H](O)[C@H](Cc1ccccc1)NC(=O)CN(CC(=O)N1CCOCC1)[C@H]1CCOC1)S(=O)(=O)c1ccc(CO)cc1 | 6.96
26 | CC(C)CN(C[C@@H](O)[C@H](Cc1ccccc1)NC(=O)CN[C@H]1CCOC1)S(=O)(=O)c1ccc2c(c1)OCO2 | 8.78
27 | COCCN(CC(=O)N[C@@H](Cc1ccccc1)[C@H](O)CN(CC(C)C)S(=O)(=O)c1ccc(N)cc1)[C@H]1CCOC1 | 9.06
28 | CC(C)CN(C[C@@H](O)[C@H](Cc1ccccc1)NC(=O)CN(CC(N)=O)[C@H]1CCOC1)S(=O)(=O)c1ccc(OC(F)(F)F)cc1 | 6.28
29 | CC(C)CN(C[C@@H](O)[C@H](Cc1ccccc1)NC(=O)CN([C@H]1CCOC1)S(C)(=O)=O)S(=O)(=O)c1ccc(N)cc1 | 7.22
30 | COCCN(CC(=O)N[C@@H](Cc1ccccc1)[C@H](O)CN(CC(C)C)S(=O)(=O)c1ccc(OC)cc1)[C@@H]1CCOC1 | 8.16
31 | CC(C)CN(C[C@@H](O)[C@H](Cc1ccccc1)NC(=O)CN(CC(=O)N1CCOCC1)[C@H]1CCOC1)S(=O)(=O)c1ccc([N+](=O)[O-])cc1 | 7.01
32 | CC(C)CN(C[C@@H](O)[C@H](Cc1ccccc1)NC(=O)CN[C@H]1CCOC1)S(=O)(=O)c1ccc(N)cc1 | 8.39
33 | CC(C)CN(C[C@@H](O)[C@H](Cc1ccccc1)NC(=O)CN(CC(=O)N1CCOCC1)[C@H]1CCOC1)S(=O)(=O)c1ccc2c(c1)OCO2 | 7.57
34 | CC(C)CN(C[C@@H](O)[C@H](Cc1ccccc1)NC(=O)CN(CC(=O)N(C)C)[C@H]1CCOC1)S(=O)(=O)c1ccc([N+](=O)[O-])cc1 | 6.57
35 | COc1ccc(S(=O)(=O)N(CC(C)C)C[C@@H](O)[C@H](Cc2ccccc2)NC(=O)CN(CC(N)=O)[C@H]2CCOC2)cc1OC | 8.00
36 | COc1ccc(S(=O)(=O)N(CC(C)C)C[C@@H](O)[C@H](Cc2ccccc2)NC(=O)CN(CC(N)=O)[C@H]2CCOC2)cc1 | 7.69
37 | CC(C)CN(C[C@@H](O)[C@H](Cc1ccccc1)NC(=O)CN([C@H]1CCOC1)S(C)(=O)=O)S(=O)(=O)c1ccc2c(c1)OCO2 | 7.64
38 | CC(C)CN(C[C@@H](O)[C@H](Cc1ccccc1)NC(=O)CN([C@H]1CCOC1)S(C)(=O)=O)S(=O)(=O)c1ccc(CO)cc1 | 7.64
39 | COCCN(CC(=O)N[C@@H](Cc1ccccc1)[C@H](O)CN(CC(C)C)S(=O)(=O)c1ccc2c(c1)OCO2)[C@@H]1CCOC1 | 8.22
40 | CC(C)CN(C[C@@H](O)[C@H](Cc1ccccc1)NC(=O)CN[C@@H]1CCOC1)S(=O)(=O)c1ccc(N)cc1 | 6.85
41 | COc1ccc(S(=O)(=O)N(CC(C)C)C[C@@H](O)[C@H](Cc2ccccc2)NC(=O)CN(CC(=O)N2CCOCC2)[C@H]2CCOC2)cc1 | 7.36
42 | CC(C)CN(C[C@@H](O)[C@H](Cc1ccccc1)NC(=O)CN(CC(=O)N(C)C)[C@H]1CCOC1)S(=O)(=O)c1ccc(CO)cc1 | 7.19
43 | COc1ccc(S(=O)(=O)N(CC(C)C)C[C@@H](O)[C@H](Cc2ccccc2)NC(=O)CN[C@H]2CCOC2)cc1OC | 6.51
44 | COc1ccc(S(=O)(=O)N(CC(C)C)C[C@@H](O)[C@H](Cc2ccccc2)NC(=O)CN(CC(=O)N2CCOCC2)[C@H]2CCOC2)cc1OC | < 6.00
45 | COc1ccc(S(=O)(=O)N(CC(C)C)C[C@@H](O)[C@H](Cc2ccccc2)NC(=O)CN(CC(=O)N(C)C)[C@H]2CCOC2)cc1OC | < 6.00
46 | CC(C)CN(C[C@@H](O)[C@H](Cc1ccccc1)NC(=O)CN(CC(N)=O)[C@H]1CCOC1)S(=O)(=O)c1ccc(CO)cc1 | 7.71
47 | COCCN(CC(=O)N[C@@H](Cc1ccccc1)[C@H](O)CN(CC(C)C)S(=O)(=O)c1ccc2c(c1)OCO2)[C@H]1CCOC1 | 9.11
48 | CC(C)CN(C[C@@H](O)[C@H](Cc1ccccc1)NC(=O)CN(CC(N)=O)[C@H]1CCOC1)S(=O)(=O)c1ccc2c(c1)OCO2 | < 6.00
